Results published in ChEMBL document CHEMBL1649165, “Activity profile in vitro of micafungin against Spanish clinical isolates of common and emerging species of yeasts and molds” (2009).
Values after ≈ are worked out from the molar mass of the structure shown.

What was measured:
Type in all cases: functional
[1] = system: Naganishia albida; assay: Antimicrobial activity against Cryptococcus albidus by broth microdilution method
How it was run: (§1)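 Clinical isolates of nonfermentative yeasts, tested by broth microdilution following EUCAST recommendations. The only change from that method was a minor modification to improve growth.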

[2] = system: Trichosporon ovoides; assay: Antimicrobial activity against Trichosporon ovoides by broth microdilution method
How it was run: (§2)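 Nonfermentative yeast clinical isolates (Rhodotorula, Trichosporon) tested by broth microdilution. The EUCAST yeast recommendations were followed strictly, with one minor modification to improve growth. MIC was read as the endpoint.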

[3] = system: [Candida] intermedia; assay: Antimicrobial activity against Candida intermedia by broth microdilution method; conditions: Sungouiella intermedia
How it was run: (§3)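 Clinical isolates from human patients, tested by broth microdilution using the AFST-EUCAST reference procedure for fermentative yeasts. The MIC was read per that reference method.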

[4] = system: Aureobasidium pullulans; assay: Antimicrobial activity against Aureobasidium pullulans by broth microdilution method
[5] = system: Scytalidium hyalinum; assay: Antimicrobial activity against Scytalidium hyalinum by broth microdilution method; conditions: Neoscytalidium hyalinum
How it was run: (§4)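 Filamentous fungus clinical isolates tested by the AFST-EUCAST reference broth microdilution method for moulds. For echinocandins, the endpoint was the minimum effective concentration: the lowest drug concentration giving aberrant hyphal growth, read with an inverted microscope.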

[6] = system: Trichosporon asahii; assay: Antimicrobial activity against Trichosporon asahii by broth microdilution method; how it was run: as §2
[7] = system: Geotrichum candidum; assay: Antimicrobial activity against Galactomyces geotrichum by broth microdilution method
[8] = system: Aspergillus sclerotiorum; assay: Antimicrobial activity against Aspergillus sclerotiorum by broth microdilution method
How it was run: (§5)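 Clinical mould isolates, tested by broth microdilution using the AFST-EUCAST reference method for filamentous fungi. For echinocandins, the endpoint was the minimum effective concentration: the lowest drug concentration giving aberrant hyphal growth, read with an inverted microscope.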

[9] = system: Aspergillus ochraceus; assay: Antimicrobial activity against Aspergillus ochraceus by broth microdilution method; how it was run: as §5
[10] = system: Aspergillus sydowii; assay: Antimicrobial activity against Aspergillus sydowii by broth microdilution method; how it was run: as §5
[11] = system: Scopulariopsis brevicaulis; assay: Antimicrobial activity against Scopulariopsis brevicaulis by broth microdilution method; how it was run: as §4
[12] = system: Neurospora sitophila; assay: Antimicrobial activity against Chrysonilia sitophila by broth microdilution method; how it was run: as §5
[13] = system: Torulaspora delbrueckii; assay: Antimicrobial activity against Candida coliculosa by broth microdilution method; how it was run: as §3
[14] = system: Fusarium oxysporum; assay: Antimicrobial activity against Fusarium oxysporum by broth microdilution method; how it was run: as §5
[15] = system: Scedosporium apiospermum; assay: Antimicrobial activity against Scedosporium apiospermum by broth microdilution method; how it was run: as §4
[16] = system: Kluyveromyces marxianus; assay: Antimicrobial activity against Candida kefyr by broth microdilution method; how it was run: as §3
[17] = system: Phialemonium curvatum; assay: Antimicrobial activity against Phialemonium curvatum by broth microdilution method; conditions: Thyridium curvatum; how it was run: as §4
[18] = system: Aspergillus niger; assay: Antimicrobial activity against Aspergillus niger by broth microdilution method; how it was run: as §5
[19] = system: Pichia kudriavzevii; assay: Antimicrobial activity against Candida krusei by broth microdilution method; how it was run: as §3
[20] = system: Fennellia nivea; assay: Antimicrobial activity against Aspergillus niveus by broth microdilution method; how it was run: as §5
[21] = system: [Candida] inconspicua; assay: Antimicrobial activity against Candida inconspicua by broth microdilution method; conditions: Pichia inconspicua; how it was run: as §3
[22] = system: Aspergillus versicolor; assay: Antimicrobial activity against Aspergillus versicolor by broth microdilution method; how it was run: as §5
[23] = system: Fusarium reticulatum; assay: Antimicrobial activity against Fusarium reticulatum by broth microdilution method; how it was run: as §4
[24] = system: Papiliotrema laurentii; assay: Antimicrobial activity against Cryptococcus laurentii by broth microdilution method; how it was run: as §1
[25] = system: Fusarium solani; assay: Antimicrobial activity against Fusarium solani by broth microdilution method; how it was run: as §4
[26] = system: Lewia infectoria; assay: Antimicrobial activity against Alternaria infectoria by broth microdilution method; how it was run: as §5
[27] = system: Aspergillus glaucus; assay: Antimicrobial activity against Aspergillus glaucus by broth microdilution method; how it was run: as §5
[28] = system: Pichia norvegensis; assay: Antimicrobial activity against Candida norvegensis by broth microdilution method; how it was run: as §3
[29] = system: Candida albicans; assay: Antimicrobial activity against Candida albicans by broth microdilution method; how it was run: as §3
[30] = system: Cryptococcus deneoformans; assay: Antimicrobial activity against Cryptococcus neoformans var. neoformans by broth microdilution method; how it was run: as §1
[31] = system: Lecythophora hoffmannii; assay: Antimicrobial activity against Lecythophora hoffmannii by broth microdilution method; conditions: Coniochaeta hoffmannii; how it was run: as §4
[32] = system: Lichtheimia corymbifera; assay: Antimicrobial activity against Mycocladus corymbiferus by broth microdilution method; how it was run: as §4
[33] = system: Magnusiomyces capitatus; assay: Antimicrobial activity against Dipodascus capitatus by broth microdilution method
[34] = system: Lomentospora prolificans; assay: Antimicrobial activity against Scedosporium prolificans by broth microdilution method; how it was run: as §4
[35] = system: Rhizomucor; assay: Antimicrobial activity against Rhizomucor spp.by broth microdilution method; how it was run: as §4
[36] = system: Paecilomyces lilacinus; assay: Antimicrobial activity against Paecilomyces lilacinus by broth microdilution method; conditions: Purpureocillium lilacinum; how it was run: as §4
[37] = system: Saccharomyces cerevisiae; assay: Antimicrobial activity against Saccharomyces cerevisiae by broth microdilution method
[38] = system: [Candida] zeylanoides; assay: Antimicrobial activity against Candida zeylanoides by broth microdilution method; conditions: Dujonia zeylanoides; how it was run: as §3
[39] = system: Clavispora lusitaniae; assay: Antimicrobial activity against Candida lusitaniae by broth microdilution method; how it was run: as §3
[40] = system: Exophiala jeanselmei; assay: Antimicrobial activity against Exophiala jeanselmei by broth microdilution method

CC[C@@H]([C@H](C)O)n1ncn(-c2ccc(N3CCN(c4ccc(OC[C@@H]5CO[C@@](Cn6cncn6)(c6ccc(F)cc6F)C5)cc4)CC3)cc2)c1=O [POSACONAZOLE]
MIC50 [1]: 0.25 µg/mL (≈ 0.357 µM) | MIC90 [1]: > 8 µg/mL | MIC50 [2]: 0.25 µg/mL (≈ 0.357 µM) | MIC90 [2]: > 8 µg/mL | MIC50 [3]: 0.03 µg/mL (≈ 0.0428 µM) | MIC90 [3]: > 8 µg/mL | MIC50 [4]: 0.06 µg/mL (≈ 0.0856 µM) | MIC90 [4]: > 8 µg/mL | MIC50 [5]: 0.06 µg/mL (≈ 0.0856 µM) | MIC90 [5]: > 8 µg/mL | MIC50 [6]: 0.25 µg/mL (≈ 0.357 µM) | MIC90 [6]: > 8 µg/mL | MIC50 [7]: 0.5 µg/mL (≈ 0.713 µM) | MIC90 [7]: 0.5 µg/mL (≈ 0.713 µM) | MIC50 [8]: 0.12 µg/mL (≈ 0.171 µM) | MIC90 [8]: > 8 µg/mL | MIC50 [9]: 0.12 µg/mL (≈ 0.171 µM) | MIC90 [9]: > 8 µg/mL | MIC50 [10]: 0.25 µg/mL (≈ 0.357 µM) | MIC90 [10]: 0.5 µg/mL (≈ 0.713 µM) | MIC50 [11]: 4 µg/mL (≈ 5.71 µM) | MIC90 [11]: > 8 µg/mL | MIC50 [12]: 4 µg/mL (≈ 5.71 µM) | MIC90 [12]: > 8 µg/mL | MIC50 [13]: 0.03 µg/mL (≈ 0.0428 µM) | MIC90 [13]: > 8 µg/mL | MIC50 [14]: 4 µg/mL (≈ 5.71 µM) | MIC90 [14]: > 8 µg/mL | MIC50 [15]: 1 µg/mL (≈ 1.43 µM) | MIC90 [15]: 8 µg/mL (≈ 11.4 µM) | MIC50 [16]: 0.03 µg/mL (≈ 0.0428 µM) | MIC90 [16]: 0.06 µg/mL (≈ 0.0856 µM) | MIC50 [17]: 4 µg/mL (≈ 5.71 µM) | MIC90 [17]: > 8 µg/mL | MIC50 [18]: 0.25 µg/mL (≈ 0.357 µM) | MIC90 [18]: 0.5 µg/mL (≈ 0.713 µM) | MIC50 [19]: 0.12 µg/mL (≈ 0.171 µM) | MIC90 [19]: 0.25 µg/mL (≈ 0.357 µM) | MIC50 [20]: 0.12 µg/mL (≈ 0.171 µM) | MIC90 [20]: > 8 µg/mL | MIC50 [21]: 0.03 µg/mL (≈ 0.0428 µM) | MIC90 [21]: > 8 µg/mL | MIC50 [22]: 0.25 µg/mL (≈ 0.357 µM) | MIC90 [22]: 0.5 µg/mL (≈ 0.713 µM) | MIC50 [23]: 4 µg/mL (≈ 5.71 µM) | MIC90 [23]: > 8 µg/mL | MIC50 [24]: 0.25 µg/mL (≈ 0.357 µM) | MIC90 [24]: > 8 µg/mL | MIC50 [25]: > 8 µg/mL | MIC90 [25]: > 8 µg/mL | MIC50 [26]: 0.5 µg/mL (≈ 0.713 µM) | MIC90 [26]: > 8 µg/mL | MIC50 [27]: 0.12 µg/mL (≈ 0.171 µM) | MIC90 [27]: > 8 µg/mL | MIC50 [28]: 0.03 µg/mL (≈ 0.0428 µM) | MIC90 [28]: > 8 µg/mL | MIC50 [29]: 0.02 µg/mL (≈ 0.0285 µM) | MIC90 [29]: 0.02 µg/mL (≈ 0.0285 µM) | MIC50 [30]: 0.12 µg/mL (≈ 0.171 µM) | MIC90 [30]: 0.5 µg/mL (≈ 0.713 µM) | MIC50 [31]: 0.06 µg/mL (≈ 0.0856 µM) | MIC90 [31]: > 8 µg/mL | MIC50 [32]: 0.5 µg/mL (≈ 0.713 µM) | MIC90 [32]: > 8 µg/mL | MIC50 [33]: 0.5 µg/mL (≈ 0.713 µM) | MIC90 [33]: 0.5 µg/mL (≈ 0.713 µM) | MIC50 [34]: > 8 µg/mL | MIC90 [34]: > 8 µg/mL | MIC50 [35]: 4 µg/mL (≈ 5.71 µM) | MIC90 [35]: > 8 µg/mL | MIC50 [36]: 0.25 µg/mL (≈ 0.357 µM) | MIC90 [36]: 0.5 µg/mL (≈ 0.713 µM) | MIC50 [37]: 0.25 µg/mL (≈ 0.357 µM) | MIC90 [37]: 0.5 µg/mL (≈ 0.713 µM) | MIC50 [38]: 0.03 µg/mL (≈ 0.0428 µM) | MIC90 [38]: > 8 µg/mL | MIC50 [39]: 0.02 µg/mL (≈ 0.0285 µM) | MIC90 [39]: 0.02 µg/mL (≈ 0.0285 µM) | MIC50 [40]: 0.06 µg/mL (≈ 0.0856 µM) | MIC90 [40]: > 8 µg/mL
